Assay results published in PMC6656940 (CPT: Pharmacometrics & Systems Pharmacology, 2019).
Where two headings read alike, the source gives them in different places.

Assays:
[1] = biological target: CYP2C19 (Homo sapiens, UniProt P33261); assay: In vitro competitive inhibition of CYP2C19; format: in vitro ADME; settings: read-out: CYP2C19 Ki; reversible inhibition
[2] = test system: BTK; settings: cited from earlier work
[3] = biological target: CYP2C9 (Homo sapiens, UniProt P11712); assay: In vitro competitive inhibition of CYP2C9; format: in vitro ADME
CYP2C9, sequence (P11712 whole entry): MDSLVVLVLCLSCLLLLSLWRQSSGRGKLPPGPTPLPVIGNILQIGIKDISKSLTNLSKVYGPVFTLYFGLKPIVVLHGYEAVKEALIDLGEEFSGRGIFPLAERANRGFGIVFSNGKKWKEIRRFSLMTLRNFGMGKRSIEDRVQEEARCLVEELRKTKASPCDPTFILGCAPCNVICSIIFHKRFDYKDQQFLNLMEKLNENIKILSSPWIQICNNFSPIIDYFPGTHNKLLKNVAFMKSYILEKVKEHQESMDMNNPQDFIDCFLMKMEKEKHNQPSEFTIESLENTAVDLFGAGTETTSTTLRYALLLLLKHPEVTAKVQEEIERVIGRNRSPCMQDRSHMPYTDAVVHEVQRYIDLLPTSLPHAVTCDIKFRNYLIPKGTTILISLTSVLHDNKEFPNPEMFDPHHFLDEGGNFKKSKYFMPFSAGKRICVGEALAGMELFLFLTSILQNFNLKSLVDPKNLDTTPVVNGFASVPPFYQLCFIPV

[4] = biological target: T1, CYP2C8 (Homo sapiens, UniProt P10632); assay: In vitro competitive and time-dependent inhibition of CYP2C8; format: in vitro ADME
T1 sequence (P10632 1-490): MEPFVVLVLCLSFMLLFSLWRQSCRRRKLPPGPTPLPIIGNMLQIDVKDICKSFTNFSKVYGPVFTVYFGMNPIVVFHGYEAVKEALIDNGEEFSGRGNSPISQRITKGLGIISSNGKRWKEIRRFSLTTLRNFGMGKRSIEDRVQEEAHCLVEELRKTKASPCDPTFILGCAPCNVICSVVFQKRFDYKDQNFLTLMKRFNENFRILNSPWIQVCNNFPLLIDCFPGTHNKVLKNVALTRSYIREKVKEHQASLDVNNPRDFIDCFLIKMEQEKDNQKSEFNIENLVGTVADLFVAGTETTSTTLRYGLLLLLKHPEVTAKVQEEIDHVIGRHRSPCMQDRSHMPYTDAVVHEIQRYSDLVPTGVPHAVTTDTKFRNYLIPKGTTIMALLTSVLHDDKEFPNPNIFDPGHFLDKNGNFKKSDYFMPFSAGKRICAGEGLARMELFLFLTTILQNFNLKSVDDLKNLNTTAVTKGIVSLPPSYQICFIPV

[5] = test system: CYP3A4; assay: Clearance of ACP-5862 in human liver microsomes; format: in vitro ADME; settings: assigned to CYP3A4
[6] = cited from earlier work
[7] = Blood-to-plasma partition ratio; format: in vitro ADME
[8] = Physicochemical properties; settings: Experimental data
[9] = Unbound fraction in plasma; format: in vitro ADME
[10] = cited from earlier work; remark: listed apart in the source
[11] = biological target: CYP3A4 (Homo sapiens, UniProt P08684); assay: biochemical; format: in vitro ADME
CYP3A4 (Homo sapiens, UniProt P08684), sequence (P08684 whole entry): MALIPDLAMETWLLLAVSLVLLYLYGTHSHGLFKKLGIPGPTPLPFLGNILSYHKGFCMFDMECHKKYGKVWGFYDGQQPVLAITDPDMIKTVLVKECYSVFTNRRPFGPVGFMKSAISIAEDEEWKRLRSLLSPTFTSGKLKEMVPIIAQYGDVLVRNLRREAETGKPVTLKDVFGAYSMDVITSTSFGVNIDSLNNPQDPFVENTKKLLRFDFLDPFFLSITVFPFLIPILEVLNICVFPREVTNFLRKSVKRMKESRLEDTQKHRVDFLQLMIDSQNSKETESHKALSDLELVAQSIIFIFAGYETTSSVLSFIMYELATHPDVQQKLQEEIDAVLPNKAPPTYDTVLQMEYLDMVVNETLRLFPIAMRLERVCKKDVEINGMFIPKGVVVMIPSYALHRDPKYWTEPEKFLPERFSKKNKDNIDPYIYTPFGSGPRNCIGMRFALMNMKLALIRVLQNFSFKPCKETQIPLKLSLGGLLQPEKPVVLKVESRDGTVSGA

[12] = test system: CYP2B6; assay: In vitro CYP induction, CYP2B6 marker substrate; format: in vitro ADME; settings: any concentration evaluated
[13] = clinical DDI study with rifampicin; cited from earlier work
[14] = biological target: T2, P-gp (Homo sapiens, UniProt P08183); assay: In vitro P-gp inhibition; format: in vitro ADME
T2 sequence (P08183 whole entry): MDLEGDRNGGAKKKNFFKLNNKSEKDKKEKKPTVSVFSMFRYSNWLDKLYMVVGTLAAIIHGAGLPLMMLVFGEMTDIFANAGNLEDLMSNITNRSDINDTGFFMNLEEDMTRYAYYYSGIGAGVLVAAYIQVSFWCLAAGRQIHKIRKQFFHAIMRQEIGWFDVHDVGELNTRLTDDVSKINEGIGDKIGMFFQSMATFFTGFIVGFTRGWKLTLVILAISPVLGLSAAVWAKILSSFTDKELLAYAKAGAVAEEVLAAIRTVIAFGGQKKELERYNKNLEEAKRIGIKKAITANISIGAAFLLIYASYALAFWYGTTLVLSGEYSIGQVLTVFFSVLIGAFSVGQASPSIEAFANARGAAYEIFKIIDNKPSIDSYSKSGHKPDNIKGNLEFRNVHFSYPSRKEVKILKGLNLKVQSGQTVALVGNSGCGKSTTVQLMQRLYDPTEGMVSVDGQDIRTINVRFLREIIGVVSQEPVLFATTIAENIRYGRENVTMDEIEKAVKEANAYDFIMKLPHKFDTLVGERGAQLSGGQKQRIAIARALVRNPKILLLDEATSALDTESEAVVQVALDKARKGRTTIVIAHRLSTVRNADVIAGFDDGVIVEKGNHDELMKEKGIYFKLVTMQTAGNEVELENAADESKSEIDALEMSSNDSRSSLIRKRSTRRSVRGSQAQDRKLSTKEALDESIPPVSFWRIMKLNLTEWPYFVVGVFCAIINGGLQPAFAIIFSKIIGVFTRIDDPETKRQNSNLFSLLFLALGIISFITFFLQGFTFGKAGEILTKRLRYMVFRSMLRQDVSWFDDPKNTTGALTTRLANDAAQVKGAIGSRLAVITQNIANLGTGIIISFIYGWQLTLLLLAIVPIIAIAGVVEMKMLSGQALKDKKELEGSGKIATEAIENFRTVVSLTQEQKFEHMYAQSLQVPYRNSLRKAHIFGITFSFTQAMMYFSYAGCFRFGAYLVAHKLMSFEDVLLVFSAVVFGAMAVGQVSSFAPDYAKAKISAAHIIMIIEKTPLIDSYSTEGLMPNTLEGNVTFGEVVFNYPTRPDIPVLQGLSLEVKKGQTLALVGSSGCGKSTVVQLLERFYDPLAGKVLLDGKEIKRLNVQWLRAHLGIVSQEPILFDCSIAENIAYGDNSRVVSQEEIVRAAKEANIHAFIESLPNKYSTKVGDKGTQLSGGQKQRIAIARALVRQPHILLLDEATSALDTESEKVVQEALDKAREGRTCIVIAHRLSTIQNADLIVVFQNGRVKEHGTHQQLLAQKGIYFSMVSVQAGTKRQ

[15] = Clinical pharmacokinetics of acalabrutinib and ACP-5862; format: in vivo, human; settings: ACE-HV-001, oral
Procedure, shortened: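 Healthy subjects in a phase I dose-escalation study (ACE-HV-001) received single oral acalabrutinib doses of 25, 50, 75 or 100 mg (cohorts 3–6). In vivo total clearance was taken from this study's plasma concentration–time data.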

[16] = PBPK model input parameters predicted, optimized or estimated in Simcyp; set-up: species or system human
[17] = test system: human hepatocytes; assay: Metabolite profiling of 14C-acalabrutinib in human hepatocytes; format: in vitro ADME; settings: 20 μM 14C-acalabrutinib
Procedure, shortened: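 14C-labelled test compound at 20 μM was incubated with human hepatocytes from two male donors for qualitative metabolite profiling. Metabolism was apportioned between glutathione and CYP-mediated pathways, and the CYP3A share of CYP metabolite formation was estimated.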

[18] = test system: patients with relapsed/refractory mantle cell lymphoma; settings: median follow-up 15.2 months; cited from earlier work
[19] = test system: CYP1A2; assay: In vitro CYP induction, CYP1A2 marker substrate; format: in vitro ADME; settings: any concentration evaluated
[20] = test system: CYP3A4; format: in vitro ADME; settings: any concentration evaluated
[21] = test system: patients with relapsed CLL; settings: median follow-up 14.3 months; cited from earlier work
[22] = biological target: T2, P-gp; assay: Efflux in MDCKII-MDR1 cells; format: in vitro ADME; settings: dog, MDCK-MDR1
[23] = with strong CYP3A inhibitor clarithromycin; cited from earlier work

CYP2C19, sequence (P33261 whole entry): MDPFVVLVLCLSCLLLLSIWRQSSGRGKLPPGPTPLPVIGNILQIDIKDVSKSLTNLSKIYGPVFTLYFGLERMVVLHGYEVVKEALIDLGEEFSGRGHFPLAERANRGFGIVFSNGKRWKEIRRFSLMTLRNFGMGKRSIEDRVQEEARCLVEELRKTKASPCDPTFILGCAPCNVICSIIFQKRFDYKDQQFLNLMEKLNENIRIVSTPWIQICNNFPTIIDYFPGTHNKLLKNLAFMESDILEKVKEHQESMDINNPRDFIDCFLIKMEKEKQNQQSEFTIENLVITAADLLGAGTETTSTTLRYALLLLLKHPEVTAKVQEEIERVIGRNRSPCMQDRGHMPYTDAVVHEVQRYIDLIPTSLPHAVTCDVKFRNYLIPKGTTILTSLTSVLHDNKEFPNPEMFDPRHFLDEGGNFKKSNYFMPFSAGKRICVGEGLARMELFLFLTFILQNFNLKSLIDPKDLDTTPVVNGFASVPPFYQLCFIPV

In the case of `CC#CC(=O)NCCCC(=O)c1nc(-c2ccc(C(=O)Nc3ccccn3)cc2)c2c(N)nccn12` [ACP‐5862], the Ki [1] is given as 8.5 µM, the “potency for BTK inactivation relative to parent acalabrutinib” value [2] is given as ~ 50% and the Ki ([3]; read-out: CYP2C9 Ki, reversible inhibition) is given as 3.35 µM. For the same molecule, the Ki ([4]; read-out: CYP2C8 KI, time-dependent inhibition) was 4 µM, the CYP2C8 kinact ([4]; time-dependent inhibition) was 0.72 h⁻¹ and the “Clint in vitro HLM, CYP3A4” value [5] was 23.6 µL/min/mg. For the same molecule, the “CLR (renal clearance)” value ([6]; ACP-5862, reported in ACE-HV-009) was 0.3 L/h, the half-life ([6]; ACP-5862 after single oral dose of 100 mg acalabrutinib) was 6.9 h and the “B/P ratio (blood-to-plasma ratio)” value ([7]; Experimental data) was 0.65. The Compound type [8] was “Diprotic base”, the logP [8] was 2.72 and the “pKa (first value)” value [8] was 3.41. For the same molecule, the “pKa (second value)” value [8] was 4.49, the “fu,plasma (unbound fraction in plasma)” value ([9]; Experimental data) was 0.013 and the “ACP-5862-related metabolites, share of total dose” value ([10]; human mass balance study) was 10%.

Work on `CC#CC(=O)N1CCC[C@H]1c1nc(-c2ccc(C(=O)Nc3ccccn3)cc2)c2c(N)nccn12` [Acalabrutinib] yielded a Ki ([11]; CYP3A4 Ki, reversible inhibition) of 23.9 µM, a kinact ([11]; human) of 0.000308 s⁻¹ and a Ki [3] of 11.3 µM. For the same molecule, the “induction of metabolism of CYP2B6 marker substrate” value [12] was “did not cause significant induction”, the Ki [4] was 20.6 µM and the “acalabrutinib AUC with rifampicin, reduced to % of control” value [13] was ~ 20%. The P-gp inhibition [14] was “not a P‐gp inhibitor”, the “in vivo total clearance” value [15] was 169 L/h and the “CLR (renal clearance)” value ([6]; clinical study ACE-HV-009) was 1.33 L/h. For the same molecule, the absolute oral bioavailability ([6]; healthy subjects) was 25%, the oral half-life ([6]; healthy subjects) was “about 1.57 hours” and the “accumulation after multiple doses” value ([6]; patients) was “no accumulation”. For the same molecule, the blood plasma ratio ([7]; blood) was 0.787, the “CYP3A4 CLint” value ([16]; Retrograde model, total CYP3A4 clearance) was 9.63 µL/min/pmol and the microsomal CLint ([16]; human, liver microsomes) was 290 µL/min/mg. The “CYP3A4 CLint” value ([16]; the rest to other metabolites) was 8.14 µL/min/pmol, the “share of CYP3A in the formation of CYP metabolites” value [17] was ~ 90% and the “relative contribution of CYP-mediated metabolic pathway” value ([17]; two male donors) was 79%. The “relative contribution of glutathione metabolic pathway” value ([17]; two male donors) was 21%, the Compound type [8] was “Diprotic base” and the pKa ([8]; pKa (first value)) was 3.54. The fraction unbound ([9]; plasma) was 0.026, the “investigator-assessed overall response rate” value [18] was 81% and the “induction of metabolism of CYP1A2 marker substrate” value [19] was “did not cause significant induction”. For the same molecule, the “induction of metabolism of CYP3A4 marker substrate” value [20] was “did not cause significant induction”, the overall response rate [21] was 95% and the “unchanged acalabrutinib, share of excreted dose” value ([10]; human mass-balance study) was 1.2%. It also gave an efflux ratio at 1 μM [22] of 42.

In the case of `CCN1CCN(Cc2ccc(Nc3ncc(F)c(-c4cc(F)c5nc(C)n(C(C)C)c5c4)n3)nc2)CC1` [abemaciclib], the increase in exposure [23] is given as 3.4 fold.
